Active and inactive are the calls of the source. The calls are words filed in the database; no cut-off is given here.
Tests used:
ZR-75-1 = test: Growth inhibition of human ZR-75-1 cells after 48 hrs by sulforhodamine B assay; assay type: functional; conditions: ZR-75-1, 48 h
In short: (§1)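 Cells grown in DMEM with 10% FBS and 2 mM L-glutamine, plated at densities set by doubling time, and held 24 h before dosing. Exposure was 48 h to 0.1, 1, 10 and 100 µM in triplicate wells. Cells fixed with cold TCA (final 10%) 60 min at 4 °C and stained with 0.4% SRB 20 min. Bound dye eluted in 10 mM Tris base and read at 540 nm (690 nm reference). GI50 is the concentration giving 50% reduction in net protein gain versus control; values are the mean of three determinations.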

MCF7 = test: Growth inhibition of human MCF7 cells after 48 hrs by sulforhodamine B assay; assay type: functional; conditions: MCF7, 48 h; in short: as §1
KB = test: Growth inhibition of human KB cells after 48 hrs by sulforhodamine B assay; assay type: functional; in short: as §1
[1] = Growth inhibition of human DWD cells after 48 hrs by sulforhodamine B assay; assay type: functional; in short: as §1
HOP-62 = test: Growth inhibition of human HOP62 cells after 48 hrs by sulforhodamine B assay; assay type: functional; conditions: HOP-62, 48 h; in short: as §1
A2780 = test: Growth inhibition of human A2780 cells after 48 hrs by sulforhodamine B assay; assay type: functional; conditions: A2780, 48 h; in short: as §1
COLO 205 [2] = test: Cytotoxicity against human COLO205 cells at 2 uM after 24 hrs by MTT assay; assay type: functional, cell-based
In short: (§2)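 Colo-205 cells plated at 10,000 per well, left overnight, then exposed 24 h at 2, 4 or 8 µM. MTT added for 2 h at 37 °C, formazan dissolved in extraction buffer, and optical density read at 570 nm against untreated cells.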

COLO 205 [3] = test: Cytotoxicity against human COLO205 cells at 4 uM after 24 hrs by MTT assay; assay type: functional, cell-based; in short: as §2
COLO 205 [4] = test: Cell cycle arrest in human COLO205 cells assessed as accumulation at G1 phase at 4 uM after 24 hrs by FACS analysis (reference value: 60.89%); assay type: functional
In short: (§3)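 Colo-205 cells seeded at […] per 60 mm dish and treated 24 h at 4 µM; TSA arm used TSA at 4 µM for 12 h. Cells trypsinised, fixed in ice-cold 70% ethanol 30 min at 4 °C, RNase 1 mg/mL 30 min at 37 °C, then propidium iodide/citrate/Triton stain. DNA content of 20,000 events read by flow cytometry; phase percentages from histograms.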

COLO 205 [5] = test: Cell cycle arrest in human COLO205 cells assessed as accumulation at G0 phase at 4 uM after 24 hrs by FACS analysis in presence of HDAC inhibitor, trichostatin A (reference value: 4.06%); assay type: functional; in short: as §3
COLO 205 [6] = test: Cell cycle arrest in human COLO205 cells assessed as accumulation at S phase at 4 uM after 24 hrs by FACS analysis in presence of HDAC inhibitor, trichostatin A (reference value: 7.89%); assay type: functional; in short: as §3
COLO 205 [7] = test: Cell cycle arrest in human COLO205 cells assessed as accumulation at G2/M phase at 4 uM after 24 hrs by FACS analysis in presence of HDAC inhibitor, trichostatin A (reference value: 17.41%); assay type: functional; in short: as §3
COLO 205 [8] = test: Up-regulation of topoisomerase 2alpha in human COLO205 cells at 4 uM after 24 hrs by Western blotting analysis in presence of HDAC inhibitor, trichostatin A; assay type: functional, cell-based
In short: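 Colo-205 cells exposed 24 h to test agent plus TSA, each at 4 µM. Western blot of lysates probed for topo-IIα, with β-actin as loading control.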

[9] = molecular target: DNA topoisomerase 2-alpha (Homo sapiens) (UniProt P11388); test: Inhibition of topoisomerase 2alpha using pBR322 DNA as substrate at 50 uM after 30 mins by gel electrophoresis
Sequence of DNA topoisomerase 2-alpha (Homo sapiens) (P11388 whole entry): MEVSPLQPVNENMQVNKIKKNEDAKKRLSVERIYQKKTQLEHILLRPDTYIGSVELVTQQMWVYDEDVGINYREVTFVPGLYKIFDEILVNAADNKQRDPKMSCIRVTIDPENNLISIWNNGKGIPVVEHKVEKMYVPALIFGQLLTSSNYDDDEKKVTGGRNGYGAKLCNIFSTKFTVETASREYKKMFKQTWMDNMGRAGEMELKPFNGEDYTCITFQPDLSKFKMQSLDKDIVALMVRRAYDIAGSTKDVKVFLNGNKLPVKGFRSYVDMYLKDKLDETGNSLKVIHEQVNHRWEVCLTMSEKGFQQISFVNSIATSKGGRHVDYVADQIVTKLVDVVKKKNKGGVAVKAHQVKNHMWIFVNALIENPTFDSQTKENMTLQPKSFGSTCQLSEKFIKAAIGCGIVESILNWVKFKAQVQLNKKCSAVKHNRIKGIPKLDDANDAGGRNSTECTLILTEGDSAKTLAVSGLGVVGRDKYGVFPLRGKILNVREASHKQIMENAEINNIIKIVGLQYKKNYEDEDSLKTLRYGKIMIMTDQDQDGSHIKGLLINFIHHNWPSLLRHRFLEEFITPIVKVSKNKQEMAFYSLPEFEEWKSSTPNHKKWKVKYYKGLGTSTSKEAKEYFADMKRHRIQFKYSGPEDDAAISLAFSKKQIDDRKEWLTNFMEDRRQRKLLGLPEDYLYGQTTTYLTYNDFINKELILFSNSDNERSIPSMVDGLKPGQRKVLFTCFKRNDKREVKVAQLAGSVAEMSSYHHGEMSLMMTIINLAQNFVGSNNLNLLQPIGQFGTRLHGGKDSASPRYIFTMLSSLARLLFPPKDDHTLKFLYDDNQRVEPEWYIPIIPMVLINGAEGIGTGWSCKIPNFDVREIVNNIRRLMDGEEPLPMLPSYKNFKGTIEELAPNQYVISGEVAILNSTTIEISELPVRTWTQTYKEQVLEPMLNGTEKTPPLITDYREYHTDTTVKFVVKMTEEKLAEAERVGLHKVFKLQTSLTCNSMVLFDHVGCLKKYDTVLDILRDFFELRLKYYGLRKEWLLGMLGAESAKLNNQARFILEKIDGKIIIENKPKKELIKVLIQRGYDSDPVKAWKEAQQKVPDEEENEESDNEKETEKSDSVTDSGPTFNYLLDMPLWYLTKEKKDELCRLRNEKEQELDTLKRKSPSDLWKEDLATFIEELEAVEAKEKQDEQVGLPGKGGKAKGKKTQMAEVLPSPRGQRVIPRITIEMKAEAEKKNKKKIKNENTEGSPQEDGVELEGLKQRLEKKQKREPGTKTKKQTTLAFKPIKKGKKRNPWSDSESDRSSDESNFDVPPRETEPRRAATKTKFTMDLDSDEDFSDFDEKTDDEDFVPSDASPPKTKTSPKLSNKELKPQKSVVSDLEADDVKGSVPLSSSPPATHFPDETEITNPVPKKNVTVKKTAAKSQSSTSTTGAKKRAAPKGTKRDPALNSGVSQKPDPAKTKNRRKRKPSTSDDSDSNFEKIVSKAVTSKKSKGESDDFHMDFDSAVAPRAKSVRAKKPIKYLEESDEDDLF
In short: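 Purified topo-IIα enzyme (4 U/µL) incubated with pBR322 plasmid DNA and compound at 50, 25 or 10 µM final, in fresh buffer containing ATP, KCl, MgCl2, DTT and Tris pH 8.0. Inhibition of DNA processing assessed on the resulting gel.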

[10] = molecular target: Serine-protein kinase ATM (Homo sapiens) (UniProt Q13315); test: Induction of ATM activation in human COLO205 cells at 4 uM after 24 hrs by ATM S1981 staining; assay type: cell-based; conditions: COLO 205
Sequence of Serine-protein kinase ATM (Homo sapiens) (Q13315 whole entry): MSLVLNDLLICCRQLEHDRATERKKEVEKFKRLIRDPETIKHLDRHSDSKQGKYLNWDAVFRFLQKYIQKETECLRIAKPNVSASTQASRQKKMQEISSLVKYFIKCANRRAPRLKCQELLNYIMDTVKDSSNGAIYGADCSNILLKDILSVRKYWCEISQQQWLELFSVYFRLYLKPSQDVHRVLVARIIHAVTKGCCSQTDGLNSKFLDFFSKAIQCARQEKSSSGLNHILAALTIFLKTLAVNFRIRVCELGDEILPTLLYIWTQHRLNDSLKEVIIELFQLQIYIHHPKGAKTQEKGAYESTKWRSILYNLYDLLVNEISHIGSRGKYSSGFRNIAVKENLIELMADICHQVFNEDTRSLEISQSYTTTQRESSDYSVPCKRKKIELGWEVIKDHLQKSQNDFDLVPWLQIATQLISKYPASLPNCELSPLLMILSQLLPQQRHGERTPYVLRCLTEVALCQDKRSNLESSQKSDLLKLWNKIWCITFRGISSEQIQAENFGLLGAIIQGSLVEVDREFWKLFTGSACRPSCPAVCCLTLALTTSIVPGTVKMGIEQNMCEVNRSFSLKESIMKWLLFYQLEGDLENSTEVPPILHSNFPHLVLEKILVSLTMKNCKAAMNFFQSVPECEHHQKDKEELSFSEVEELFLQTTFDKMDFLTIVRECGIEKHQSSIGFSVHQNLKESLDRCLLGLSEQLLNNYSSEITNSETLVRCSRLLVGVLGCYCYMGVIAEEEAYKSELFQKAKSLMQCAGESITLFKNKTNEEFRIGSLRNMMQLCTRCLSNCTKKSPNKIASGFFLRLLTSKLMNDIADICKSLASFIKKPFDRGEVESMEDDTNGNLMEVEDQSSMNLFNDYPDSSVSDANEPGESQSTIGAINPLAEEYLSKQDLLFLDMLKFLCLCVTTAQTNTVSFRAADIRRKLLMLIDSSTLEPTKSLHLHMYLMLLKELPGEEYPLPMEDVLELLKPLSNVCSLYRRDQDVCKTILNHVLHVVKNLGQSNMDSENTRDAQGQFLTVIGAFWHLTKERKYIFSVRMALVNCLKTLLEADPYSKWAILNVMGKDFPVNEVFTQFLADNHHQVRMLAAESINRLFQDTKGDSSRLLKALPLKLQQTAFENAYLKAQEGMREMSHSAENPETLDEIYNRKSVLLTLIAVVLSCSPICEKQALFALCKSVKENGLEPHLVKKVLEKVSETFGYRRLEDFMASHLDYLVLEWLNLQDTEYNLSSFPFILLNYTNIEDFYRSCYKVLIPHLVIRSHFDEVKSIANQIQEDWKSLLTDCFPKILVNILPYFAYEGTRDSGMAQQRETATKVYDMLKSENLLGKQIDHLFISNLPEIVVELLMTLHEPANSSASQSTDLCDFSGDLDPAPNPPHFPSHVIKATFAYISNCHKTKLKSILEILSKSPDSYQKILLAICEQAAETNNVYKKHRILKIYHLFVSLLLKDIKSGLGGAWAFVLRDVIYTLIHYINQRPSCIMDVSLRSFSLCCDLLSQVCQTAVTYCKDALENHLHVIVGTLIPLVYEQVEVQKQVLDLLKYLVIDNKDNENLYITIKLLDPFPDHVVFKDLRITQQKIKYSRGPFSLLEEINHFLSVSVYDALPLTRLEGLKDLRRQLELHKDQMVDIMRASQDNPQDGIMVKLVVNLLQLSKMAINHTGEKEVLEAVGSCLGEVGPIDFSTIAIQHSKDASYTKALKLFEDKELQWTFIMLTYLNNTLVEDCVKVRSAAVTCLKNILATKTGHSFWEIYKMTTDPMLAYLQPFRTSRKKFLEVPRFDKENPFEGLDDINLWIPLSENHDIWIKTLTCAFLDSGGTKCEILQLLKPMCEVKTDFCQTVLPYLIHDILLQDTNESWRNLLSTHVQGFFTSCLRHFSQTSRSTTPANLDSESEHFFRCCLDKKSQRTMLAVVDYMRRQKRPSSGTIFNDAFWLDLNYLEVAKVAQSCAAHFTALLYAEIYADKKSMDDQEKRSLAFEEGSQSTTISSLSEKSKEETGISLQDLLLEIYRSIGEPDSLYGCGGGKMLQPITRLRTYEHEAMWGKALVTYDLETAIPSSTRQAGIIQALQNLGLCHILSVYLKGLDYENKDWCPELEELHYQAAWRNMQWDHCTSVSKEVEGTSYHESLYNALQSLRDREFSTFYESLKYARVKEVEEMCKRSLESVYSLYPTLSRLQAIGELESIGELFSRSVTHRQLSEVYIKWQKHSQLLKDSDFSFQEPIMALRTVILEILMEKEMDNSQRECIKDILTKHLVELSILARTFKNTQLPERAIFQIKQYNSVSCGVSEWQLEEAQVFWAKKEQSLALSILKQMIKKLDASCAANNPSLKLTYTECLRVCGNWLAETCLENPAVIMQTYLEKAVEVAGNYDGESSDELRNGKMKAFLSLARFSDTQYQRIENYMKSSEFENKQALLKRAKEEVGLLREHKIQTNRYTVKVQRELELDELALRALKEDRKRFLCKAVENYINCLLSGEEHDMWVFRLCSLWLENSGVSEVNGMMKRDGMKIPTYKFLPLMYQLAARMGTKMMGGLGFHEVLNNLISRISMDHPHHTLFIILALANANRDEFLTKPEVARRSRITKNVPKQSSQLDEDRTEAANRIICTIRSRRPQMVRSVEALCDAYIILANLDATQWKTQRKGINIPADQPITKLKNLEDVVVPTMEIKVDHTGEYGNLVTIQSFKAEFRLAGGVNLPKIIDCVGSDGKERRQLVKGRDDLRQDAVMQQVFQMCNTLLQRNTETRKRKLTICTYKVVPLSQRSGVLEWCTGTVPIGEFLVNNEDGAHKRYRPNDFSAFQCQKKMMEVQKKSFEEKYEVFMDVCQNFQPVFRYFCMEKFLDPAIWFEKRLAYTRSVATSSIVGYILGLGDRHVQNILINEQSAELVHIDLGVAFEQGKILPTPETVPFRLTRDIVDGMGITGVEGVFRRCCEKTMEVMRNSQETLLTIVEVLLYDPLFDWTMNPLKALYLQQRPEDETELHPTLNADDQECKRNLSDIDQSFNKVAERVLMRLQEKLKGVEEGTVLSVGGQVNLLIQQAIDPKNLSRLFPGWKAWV
In short: (§4)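 Colo-205 cells on coverslips treated 24 h at 4 µM. Fixed in 4% paraformaldehyde, permeabilised with 0.2% Triton X-100, held in methanol overnight at 4 °C, and blocked with 1% BSA. Stained with anti-phospho-ATM (S1981) or anti-phospho-Chk1 (1:100) for 2 h at room temperature, then FITC anti-rabbit secondary for 1 h; DAPI/PI counterstain and confocal imaging.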

[11] = molecular target: T1, Serine/threonine-protein kinase Chk1 (Homo sapiens) (UniProt O14757); test: Increase in Chk1 phosphorylation at Ser345 in human COLO205 cells after 24 hrs; assay type: cell-based; conditions: COLO 205; in short: as §4
T1 sequence (whole entry): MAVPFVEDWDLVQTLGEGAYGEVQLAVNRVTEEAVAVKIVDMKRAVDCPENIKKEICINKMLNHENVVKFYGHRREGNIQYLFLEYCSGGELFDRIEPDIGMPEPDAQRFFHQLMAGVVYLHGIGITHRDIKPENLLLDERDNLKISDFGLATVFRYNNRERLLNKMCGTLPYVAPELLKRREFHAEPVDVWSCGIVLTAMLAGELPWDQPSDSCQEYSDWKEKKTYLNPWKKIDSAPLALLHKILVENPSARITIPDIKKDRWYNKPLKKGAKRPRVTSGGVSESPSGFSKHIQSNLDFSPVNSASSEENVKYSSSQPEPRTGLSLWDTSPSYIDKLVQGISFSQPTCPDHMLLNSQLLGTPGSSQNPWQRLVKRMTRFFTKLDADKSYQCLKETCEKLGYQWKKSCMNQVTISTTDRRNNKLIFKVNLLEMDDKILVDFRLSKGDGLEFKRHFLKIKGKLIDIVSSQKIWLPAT

COLO 205 [12] = test: Induction of apoptosis in human COLO205 cells assessed as increase in caspase 3 activation at 4 uM after 24 hrs by Western blotting analysis; assay type: functional, cell-based
In short: (§5)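 Colo-205 cells treated 24 h at 4 µM and lysed in ice-cold RIPA with protease inhibitors and NaF. Protein measured by Bradford; 50 µg per lane run on 12% SDS-PAGE and transferred to PVDF. Membrane blocked 2 h, primary antibody (topo-IIα/β, p21, p16, pro-caspase-3, NF-kB p65) overnight at 4 °C, HRP secondary 1:2000 for 1 h, chemiluminescence detection; β-actin as loading control. Reduced procaspase-3 taken as caspase-3 activation.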

COLO 205 [13] = test: Induction of apoptosis in human COLO205 cells assessed as down regulation of Bcl-2 at 4 uM after 24 hrs by ELISA; assay type: functional, cell-based
In short: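 Colo-205 cells treated 24 h at 4 µM, with etoposide and camptothecin as controls. Lysates added to Bcl2-antibody-coated wells, followed by a biotin-conjugated anti-human Bcl2 monoclonal antibody, in a Bcl2 ELISA.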

COLO 205 [14] = test: Induction of apoptosis in human COLO205 cells assessed as up-regulation of p21 at 4 uM after 24 hrs by Western blotting analysis; assay type: functional, cell-based; in short: as §5
COLO 205 [15] = test: Induction of apoptosis in human COLO205 cells assessed as up-regulation of NF-kappaB at 4 uM after 24 hrs by Western blotting analysis; assay type: functional, cell-based; in short: as §5

Row | Compound | GI50 (ZR-75-1) [nM] | GI50 (MCF7) [nM] | GI50 (KB) [nM] | GI50 [1] [nM] | GI50 (HOP-62) [nM] | GI50 (A2780) [nM] | Activity (COLO 205 [2]) | Activity (COLO 205 [3]) | Activity (COLO 205 [4]) [%] | Activity (COLO 205 [5]) [%] | Activity (COLO 205 [6]) [%] | Activity (COLO 205 [7]) [%] | Activity (COLO 205 [8]) | inhibition [9] | Activity [10] | Activity [11] | Activity (COLO 205 [12]) | Activity (COLO 205 [13]) | Activity (COLO 205 [14]) | Activity (COLO 205 [15])
1 | COc1cc([C@@H]2c3cc4c(cc3[C@@H](O[C@@H]3O[C@@H]5CO[C@@H](C)O[C@H]5[C@H](O)[C@H]3O)[C@H]3COC(=O)[C@H]23)OCO4)cc(OC)c1O [ETOPOSIDE] | 200 | 2110 | 310 | 620 | 800 | 1310 | Active | Active | 12.82 | 56.29 | 8.55 | 13.28 | Active | Active | Active | Active | Active | Active | Active | Active
2 | COC(=O)c1sccc1S(=O)(=O)N[C@@H]1c2cc3c(cc2[C@@H](c2cc(OC)c(OC)c(OC)c2)[C@H]2C(=O)OC[C@@H]21)OCO3 | 60 | 180 | 40 | 40 | 40 | 50 | Active | Active | 27.43 | 57.43 | 7.85 | 15.7 | Active | Active | Active | Active | Active | Active | Active | Active
